These results are taken from ChEMBL document CHEMBL1124249 (J Med Chem, 1988).

For one experiment, the species on record is Mus musculus. Put plainly: Inhibitory potency evaluated against electrically evoked contractions of mouse vas deferens. In kind it is functional, organism-based. In short, it runs like this:
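Electrically stimulated twitch of isolated mouse vas deferens (δ assay). IC50 is the concentration giving half-maximal twitch inhibition, taken from six to eight computed log dose-response curves with six concentrations each. [Met]enkephalin IC50 was run on the same preparation. Each IC50 was corrected by the ratio of the mean of all [Met]enkephalin IC50s to that assay's [Met]enkephalin IC50.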

The species entered for another experiment is Cavia porcellus. Put plainly: Inhibitory potency evaluated against electrically evoked contractions of guinea pig ileum. Format: functional, organism-based. In outline:
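Electrically stimulated twitch of isolated guinea pig ileum (μ assay). IC50 is the concentration giving half-maximal twitch inhibition, taken from six to eight computed log dose-response curves with six concentrations each. [Met]enkephalin IC50 was run on the same preparation. Each IC50 was corrected by the ratio of the mean of all [Met]enkephalin IC50s to that assay's [Met]enkephalin IC50.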

The target of a further experiment is Mu-type opioid receptor (Rattus norvegicus, UniProt P33535). Put plainly: Inhibition of [3H]DAGO binding to rat brain membrane Opioid receptor mu 1.
The nature of experiment [1]: Ratio of IC50 for MVD to GPI. Format: functional.
Experiment [2] addresses Delta-type opioid receptor (Rattus norvegicus, UniProt P33533). The experiment can be described thus: Inhibition of [3H]DTLET binding torat brain membrane Opioid receptor delta 1.

Molecules are shown by their SMILES. Bounds are passed on as bounds.

Chain of Mu-type opioid receptor (P33535 whole entry): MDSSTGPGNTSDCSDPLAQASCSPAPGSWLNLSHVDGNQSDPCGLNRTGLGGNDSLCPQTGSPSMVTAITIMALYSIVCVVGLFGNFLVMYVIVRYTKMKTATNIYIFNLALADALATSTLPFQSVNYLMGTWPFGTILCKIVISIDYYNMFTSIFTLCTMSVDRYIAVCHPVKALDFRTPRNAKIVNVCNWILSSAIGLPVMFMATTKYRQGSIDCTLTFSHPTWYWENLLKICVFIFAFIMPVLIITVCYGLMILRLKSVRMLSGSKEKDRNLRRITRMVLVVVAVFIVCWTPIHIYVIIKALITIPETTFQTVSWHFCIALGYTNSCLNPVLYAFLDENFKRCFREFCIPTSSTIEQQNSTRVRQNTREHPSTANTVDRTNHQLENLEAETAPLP
Chain of Delta-type opioid receptor (P33533 whole entry): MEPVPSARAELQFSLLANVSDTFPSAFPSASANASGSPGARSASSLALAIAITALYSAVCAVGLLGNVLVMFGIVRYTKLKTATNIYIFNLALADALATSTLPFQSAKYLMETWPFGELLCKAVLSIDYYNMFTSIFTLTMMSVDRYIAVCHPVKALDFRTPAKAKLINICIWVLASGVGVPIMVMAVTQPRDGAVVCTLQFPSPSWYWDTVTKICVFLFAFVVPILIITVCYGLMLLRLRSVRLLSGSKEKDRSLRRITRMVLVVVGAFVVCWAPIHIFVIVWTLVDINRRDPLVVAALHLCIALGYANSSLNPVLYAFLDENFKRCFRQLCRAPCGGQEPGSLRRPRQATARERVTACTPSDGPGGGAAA

With `CC(C)C[C@H](NC(=O)[C@H](Cc1ccccc1)NC(=O)CNC(=O)[C@H](NC(=O)[C@@H](N)Cc1ccc(O)cc1)[C@@H](C)OC(C)(C)C)C(=O)N[C@H](C(=O)O)[C@@H](C)O`, the IC50 in the experiment filed under Mus musculus amounted to 1190 nM; in the experiment listed under Cavia porcellus, 11400 nM. In addition, the Ki turned out to be 4500 nM at Mu-type opioid receptor and 866 nM in experiment [2]. In addition, the Ratio in experiment [1] was 0.1.
On to `CC(C)C[C@H](NC(=O)[C@H](Cc1ccccc1)NC(=O)CNC(=O)[C@@H](CO)NC(=O)[C@@H](N)Cc1ccc(O)cc1)C(=O)N[C@H](C(=O)O)[C@@H](C)OC(C)(C)C`, for which the values for the IC50 in the experiment listed under Mus musculus and in the experiment listed under Cavia porcellus were 0.84 nM and 202 nM, respectively. The values for the Ki (at Mu-type opioid receptor; in experiment [2]) were 185 nM and 6.35 nM, respectively. Besides, the Ratio in experiment [1] worked out at 0.0041.
As for `CC(C)C[C@H](NC(=O)[C@H](Cc1ccccc1)NC(=O)CNC(=O)[C@@H](COC(C)(C)C)NC(=O)[C@@H](N)Cc1ccc(O)cc1)C(=O)N[C@H](C(=O)O)[C@@H](C)OC(C)(C)C`, the IC50 in the experiment listed under Mus musculus worked out at 0.6 nM; in the experiment filed under Cavia porcellus, 2790 nM. The Ki on Mu-type opioid receptor amounted to 475 nM; in experiment [2] it was 4.68 nM. The Ratio in experiment [1] was 0.00021.
Take `CC(C)C[C@H](NC(=O)[C@H](Cc1ccccc1)NC(=O)CNC(=O)[C@@H](NC(=O)[C@@H](N)Cc1ccc(O)cc1)[C@@H](C)O)C(=O)N[C@H](C(=O)O)[C@@H](C)O`: the results for the IC50 in the experiment filed under Mus musculus and in the experiment filed under Cavia porcellus were 0.15 nM and 460 nM, respectively. The Ki at Mu-type opioid receptor was determined as 23.3 nM; in experiment [2], 1.35 nM. Further, the Ratio in experiment [1] was 0.0003.
Consider `CC(C)C[C@H](NC(=O)[C@H](Cc1ccccc1)NC(=O)CNC(=O)[C@@H](CO)NC(=O)[C@@H](N)Cc1ccc(O)cc1)C(=O)N[C@H](C(=O)O)[C@@H](C)O`, for which the IC50 in the experiment filed under Mus musculus was 0.4 nM; in the experiment listed under Cavia porcellus, 406 nM. Further, the Ratio in experiment [1] came to 0.001.
With `CC(C)C[C@H](NC(=O)[C@H](Cc1ccccc1)NC(=O)CNC(=O)[C@@H](COC(C)(C)C)NC(=O)[C@@H](N)Cc1ccc(O)cc1)C(=O)N[C@H](C(=O)O)[C@@H](C)O`, the IC50 in the experiment filed under Mus musculus turned out to be 1.07 nM; in the experiment listed under Cavia porcellus it was 1800 nM. Further, the Ki on Mu-type opioid receptor was found to be 374 nM; in experiment [2] it was 6.14 nM. Besides, the Ratio in experiment [1] came to 0.0006.
As to `CC(C)C[C@H](NC(=O)[C@H](Cc1ccccc1)NC(=O)CNC(=O)[C@@H](NC(=O)[C@@H](N)Cc1ccc(O)cc1)[C@@H](C)OC(C)(C)C)C(=O)N[C@H](C(=O)O)[C@@H](C)O`, the Ki on Mu-type opioid receptor is over 100000 nM; in experiment [2], 13000 nM.
With `CC(C)C[C@H](NC(=O)[C@H](Cc1ccccc1)NC(=O)CNC(=O)[C@@H](NC(=O)[C@@H](N)Cc1ccc(O)cc1)[C@@H](C)O)C(=O)N[C@H](C(=O)O)[C@@H](C)OC(C)(C)C`, the IC50 came to 0.75 nM in the experiment listed under Mus musculus and 204 nM in the experiment filed under Cavia porcellus. The Ki at Mu-type opioid receptor turned out to be 64.6 nM; in experiment [2], 3.1 nM. Moreover, the Ratio in experiment [1] worked out at 0.0037.
As for `CC(C)C[C@H](NC(=O)[C@H](Cc1ccccc1)NC(=O)CNC(=O)[C@@H](COCc1ccccc1)NC(=O)[C@@H](N)Cc1ccc(O)cc1)C(=O)N[C@H](C(=O)O)[C@@H](C)O`, the results for the IC50 in the experiment filed under Mus musculus and in the experiment listed under Cavia porcellus were 0.35 nM and 83.3 nM, respectively. Moreover, the inhibitory constant (Ki) at Mu-type opioid receptor came out at 42.1 nM; in experiment [2] it was 1.47 nM. In experiment [1], the Ratio came to 0.0042.
`CSCC[C@H](NC(=O)[C@H](Cc1ccccc1)NC(=O)CNC(=O)CNC(=O)[C@@H](N)Cc1ccc(O)cc1)C(=O)O`: the values for the IC50 in the experiment listed under Mus musculus and in the experiment listed under Cavia porcellus were 13 nM and 200 nM, respectively.

In general, IC50 refers to the midpoint of a concentration-inhibition curve. The Ki is the dissociation constant of the complex between target and ligand, obtained from inhibition or displacement.
